Measurements reported in ChEMBL document CHEMBL3286101, “Probing of primed and unprimed sites of calpains: Design, synthesis and evaluation of epoxysuccinyl-peptide derivatives as selective inhibitors” (Eur J Med Chem, 2014).
Peptide text beside a SMILES is read from it. * marks the point of attachment. X4 = CC(C)C[C@H](NC(=O)[C@@H]1O[C@H]1C(=O)*)C(=O)N[C@@H](Cc1c[nH]c2ccccc12)C(=O)N[C@H](C(N)=O)[C@@H](C)O; X5 = CC(C)C[C@H](NC(=O)[C@H]1O[C@@H]1C(=O)*)C(=O)N[C@@H](Cc1c[nH]c2ccccc12)C(=O)N[C@H](C(N)=O)[C@@H](C)O; X3 = C[C@@H](O)[C@H](NC(=O)[C@@H]1CCCN1C(=O)[C@@H](NC(=O)[C@H]1O[C@@H]1C(=O)*)[C@@H](C)O)C(N)=O; X9 = C[C@@H](O)[C@H](NC(=O)[C@@H]1CCCN1C(=O)[C@@H](NC(=O)[C@@H]1O[C@H]1C(=O)*)[C@@H](C)O)C(N)=O; X10 = CC(C)C[C@H](NC(=O)[C@@H]1O[C@H]1C(=O)*)C(=O)N[C@@H](CO)C(=O)N[C@H](C(N)=O)[C@@H](C)O; X1 = CC(C)C[C@H](NC(=O)[C@H]1O[C@@H]1C(=O)*)C(=O)N1CCC[C@H]1C(=O)N[C@H](C(N)=O)[C@@H](C)O; X2 = CC(C)C[C@H](NC(=O)[C@@H]1O[C@H]1C(=O)*)C(=O)N1CCC[C@H]1C(=O)N[C@H](C(N)=O)[C@@H](C)O; X6 = CC(C)C[C@H](NC(=O)[C@H]1O[C@@H]1C(=O)*)C(=O)N[C@@H](CO)C(=O)N[C@H](C(N)=O)[C@@H](C)O; X7 = CC(C)[C@H](NC(=O)[C@@H]1O[C@H]1C(=O)*)C(=O)N1CCC[C@H]1C(=O)N[C@H](C(N)=O)[C@@H](C)O; X8 = CC(C)[C@H](NC(=O)[C@H]1O[C@@H]1C(=O)*)C(=O)N1CCC[C@H]1C(=O)N[C@H](C(N)=O)[C@@H](C)O

Key:
[1] = Retention time of the compound by RP-HPLC analysis; type: physicochemical
Procedure, shortened: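 Analytical RP-HPLC on a C18 column (150 × 4.6 mm, 5 μm, 100 Å). Eluent A is 0.1% TFA in water and eluent B is 0.1% TFA in acetonitrile–water 80:20. Gradient runs 0% B for 2 min, then to 90% B at 22 min, at 1 mL/min and ambient temperature. Detection at 220 nm.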

[2] = target: T1, Calpain-1 catalytic subunit (Homo sapiens, UniProt P07384); experiment: Inhibition of calpain-1 (unknown origin) using Suc-LY-AMC as substrate by fluorescence assay
T1 sequence (P07384 whole entry): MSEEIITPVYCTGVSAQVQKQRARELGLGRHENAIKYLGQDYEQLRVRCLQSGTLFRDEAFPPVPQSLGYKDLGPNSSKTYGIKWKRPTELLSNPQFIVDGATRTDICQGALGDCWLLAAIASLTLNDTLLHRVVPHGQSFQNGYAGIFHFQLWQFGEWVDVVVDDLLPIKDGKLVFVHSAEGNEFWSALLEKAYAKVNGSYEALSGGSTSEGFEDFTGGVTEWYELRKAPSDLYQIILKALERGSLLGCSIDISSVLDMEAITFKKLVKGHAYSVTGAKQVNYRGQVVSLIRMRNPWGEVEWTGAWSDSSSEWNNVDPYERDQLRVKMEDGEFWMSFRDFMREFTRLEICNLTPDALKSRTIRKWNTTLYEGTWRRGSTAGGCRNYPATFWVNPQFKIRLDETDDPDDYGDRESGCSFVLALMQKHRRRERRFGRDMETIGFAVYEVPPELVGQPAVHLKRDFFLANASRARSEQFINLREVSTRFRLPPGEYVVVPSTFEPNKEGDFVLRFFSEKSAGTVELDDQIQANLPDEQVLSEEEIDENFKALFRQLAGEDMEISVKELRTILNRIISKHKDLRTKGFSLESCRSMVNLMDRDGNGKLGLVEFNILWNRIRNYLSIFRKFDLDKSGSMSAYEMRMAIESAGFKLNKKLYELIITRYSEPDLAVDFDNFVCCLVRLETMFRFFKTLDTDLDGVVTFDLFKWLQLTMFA
Procedure, shortened: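 Human erythrocyte calpain 1 at 0.5 μM starts the reaction, added to 100 µM Suc-LY-AMC, 3 mM Ca2+ and inhibitor at various concentrations in 50 µL calpain buffer (10 mM HEPES, 150 mM NaCl, 1 mM EDTA, pH 7.5). Fluorescence is followed at 380/460 nm. Triplicate experiments; mean ± S.D.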

[3] = Inhibition of rat calpain-2 large subnit/truncated small subunit expressed in Escherichia coli using Suc-LY-AMC as substrate by fluorescence assay
Procedure, shortened: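 Rat calpain 2 is made from its 80-kDa large subunit and 21-kDa truncated small subunit, expressed in E. coli, purified on HisTrap and dialyzed into calpain buffer (10 mM HEPES, 150 mM NaCl, 1 mM EDTA, pH 7.5). The reaction starts when 0.2 μM enzyme is added to 100 µM Suc-LY-AMC, 3 mM Ca2+ and inhibitor at various concentrations. Fluorescence is read at 380/460 nm. Triplicates; mean ± S.D.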

Cathepsin B = Cathepsin B (Homo sapiens, UniProt P07858); experiment: Inhibition of cathepsin B (unknown origin) using substrate-3 as substrate by fluorescence assay
Procedure, shortened: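 Human liver cathepsin B is activated in 0.25 mM MES containing 10 mM DTE. The reaction starts when it is added at 0.7 nM to 100 μM Z-Arg-AMC with inhibitor at various concentrations in 0.25 mM MES, pH 5.0. Fluorescence is followed at 380/460 nm. Triplicates; mean ± S.D.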

[4] = Selectivity ratio of Ki for cathepsin B (unknown origin) to Ki for rat calpain-2

SMILES | Retention_time [1] | Ki [2] | Ki (Cathepsin B) | Ratio Ki [4] | Retention time [1] | Ki [3]
CC(C)C[C@H](NC(=O)[C@H]1O[C@@H]1C(=O)N[C@@H](CCCNC(=N)N)C(=O)N1CCC[C@H]1C(=O)N1CCC[C@H]1C(=O)N1CCC[C@H]1C(=O)N[C@@H](CO)C(N)=O)C(=O)N1CCC[C@H]1C(=O)N[C@H](C(N)=O)[C@@H](C)O (X1-RPPPS-NH2) | 11.1 min | 23.7 µM | > 50 µM | – | – | 17.9 µM
CC(C)C[C@H](NC(=O)[C@H]1O[C@@H]1C(=O)N[C@@H](CO)C(=O)N1CCC[C@H]1C(=O)N1CCC[C@H]1C(=O)N1CCC[C@H]1C(=O)N[C@@H](CO)C(N)=O)C(=O)N1CCC[C@H]1C(=O)N[C@H](C(N)=O)[C@@H](C)O (X1-SPPPS-NH2) | 12.5 min | 12.5 µM | > 50 µM | – | – | > 50 µM
CC(C)C[C@H](NC(=O)[C@H]1O[C@@H]1C(=O)N[C@H](C(=O)N1CCC[C@H]1C(=O)N1CCC[C@H]1C(=O)N1CCC[C@H]1C(=O)N[C@@H](CO)C(N)=O)[C@@H](C)O)C(=O)N1CCC[C@H]1C(=O)N[C@H](C(N)=O)[C@@H](C)O (X1-TPPPS-NH2) | 11 min | 8.38 µM | 12.1 µM | – | – | > 50 µM
CC(C)C[C@H](NC(=O)[C@@H]1O[C@H]1C(=O)N[C@@H](CCCNC(=N)N)C(=O)N1CCC[C@H]1C(=O)N1CCC[C@H]1C(=O)N1CCC[C@H]1C(=O)N[C@@H](CO)C(N)=O)C(=O)N1CCC[C@H]1C(=O)N[C@H](C(N)=O)[C@@H](C)O (X2-RPPPS-NH2) | 11.1 min | 26.3 µM | > 100 µM | – | – | > 50 µM
CC(C)C[C@H](NC(=O)[C@@H]1O[C@H]1C(=O)N[C@@H](CO)C(=O)N1CCC[C@H]1C(=O)N1CCC[C@H]1C(=O)N1CCC[C@H]1C(=O)N[C@@H](CO)C(N)=O)C(=O)N1CCC[C@H]1C(=O)N[C@H](C(N)=O)[C@@H](C)O (X2-SPPPS-NH2) | 10.9 min | > 100 µM | > 50 µM | – | – | > 50 µM
CC(C)C[C@H](NC(=O)[C@@H]1O[C@H]1C(=O)N[C@H](C(=O)N1CCC[C@H]1C(=O)N1CCC[C@H]1C(=O)N1CCC[C@H]1C(=O)N[C@@H](CO)C(N)=O)[C@@H](C)O)C(=O)N1CCC[C@H]1C(=O)N[C@H](C(N)=O)[C@@H](C)O (X2-TPPPS-NH2) | 12.3 min | > 50 µM | > 50 µM | 11.8 | – | 4.24 µM
C[C@@H](O)[C@H](NC(=O)[C@@H]1CCCN1C(=O)[C@@H](NC(=O)[C@H]1O[C@@H]1C(=O)N[C@@H](CO)C(=O)N1CCC[C@H]1C(=O)N1CCC[C@H]1C(=O)N1CCC[C@H]1C(=O)N[C@@H](CO)C(N)=O)[C@@H](C)O)C(N)=O (X3-SPPPS-NH2) | 9.7 min | > 100 µM | > 100 µM | – | – | > 100 µM
CC(C)[C@H](NC(=O)[C@@H]1O[C@H]1C(=O)N[C@@H](CO)C(=O)N1CCC[C@H]1C(=O)N1CCC[C@H]1C(=O)N1CCC[C@H]1C(=O)N[C@@H](CO)C(N)=O)C(=O)N1CCC[C@H]1C(=O)N[C@H](C(N)=O)[C@@H](C)O (X7-SPPPS-NH2) | 10.2 min | > 50 µM | > 100 µM | – | – | > 100 µM
CC(C)[C@H](NC(=O)[C@H]1O[C@@H]1C(=O)N[C@@H](CO)C(=O)N1CCC[C@H]1C(=O)N1CCC[C@H]1C(=O)N1CCC[C@H]1C(=O)N[C@@H](CO)C(N)=O)C(=O)N1CCC[C@H]1C(=O)N[C@H](C(N)=O)[C@@H](C)O (X8-SPPPS-NH2) | 10.7 min | > 50 µM | > 100 µM | – | – | 29.2 µM
C[C@@H](O)[C@H](NC(=O)[C@@H]1CCCN1C(=O)[C@@H](NC(=O)[C@@H]1O[C@H]1C(=O)N[C@@H](CO)C(=O)N1CCC[C@H]1C(=O)N1CCC[C@H]1C(=O)N1CCC[C@H]1C(=O)N[C@@H](CO)C(N)=O)[C@@H](C)O)C(N)=O (X9-SPPPS-NH2) | 9.1 min | > 100 µM | – | – | – | –

Now from value to compound, other results behind:

Retention_time [1] | Ki [2] | Ki (Cathepsin B) | Ratio Ki [4] | Retention time [1] | SMILES | Ki [3]
10.8 min | > 100 µM | > 100 µM | – | – | CC(C)C[C@H](NC(=O)[C@H]1O[C@@H]1C(=O)N[C@@H](CO)C(=O)N[C@@H](CCC(N)=O)C(=O)N1CCC[C@H]1C(=O)N1CCC[C@H]1C(=O)N[C@@H](CO)C(N)=O)C(=O)N1CCC[C@H]1C(=O)N[C@H](C(N)=O)[C@@H](C)O (X1-SQPPS-NH2) | > 100 µM
12 min | > 100 µM | > 100 µM | – | – | CC(C)C[C@H](NC(=O)[C@H]1O[C@@H]1C(=O)N[C@@H](CO)C(=O)N[C@@H](CO)C(=O)N1CCC[C@H]1C(=O)N1CCC[C@H]1C(=O)N[C@@H](CO)C(N)=O)C(=O)N1CCC[C@H]1C(=O)N[C@H](C(N)=O)[C@@H](C)O (X1-SSPPS-NH2) | > 100 µM
10.7 min | > 100 µM | > 100 µM | – | – | CC(C)C[C@H](NC(=O)[C@@H]1O[C@H]1C(=O)N[C@@H](CO)C(=O)N[C@@H](CCC(N)=O)C(=O)N1CCC[C@H]1C(=O)N1CCC[C@H]1C(=O)N[C@@H](CO)C(N)=O)C(=O)N1CCC[C@H]1C(=O)N[C@H](C(N)=O)[C@@H](C)O (X2-SQPPS-NH2) | > 100 µM
11.9 min | > 100 µM | > 100 µM | – | – | CC(C)C[C@H](NC(=O)[C@@H]1O[C@H]1C(=O)N[C@@H](CO)C(=O)N[C@@H](CO)C(=O)N1CCC[C@H]1C(=O)N1CCC[C@H]1C(=O)N[C@@H](CO)C(N)=O)C(=O)N1CCC[C@H]1C(=O)N[C@H](C(N)=O)[C@@H](C)O (X2-SSPPS-NH2) | > 100 µM
13.2 min | 3.7 µM | 4.45 µM | – | – | CC(C)C[C@H](NC(=O)[C@@H]1O[C@H]1C(=O)N[C@@H](CO)C(=O)N1CCC[C@H]1C(=O)N1CCC[C@H]1C(=O)N1CCC[C@H]1C(=O)N[C@@H](CO)C(N)=O)C(=O)N[C@@H](Cc1c[nH]c2ccccc12)C(=O)N[C@H](C(N)=O)[C@@H](C)O (X4-SPPPS-NH2) | 21.4 µM
– | 17.1 µM | 5 µM | – | 12.5 min | CC(C)C[C@H](NC(=O)[C@H]1O[C@@H]1C(=O)N[C@@H](CO)C(=O)N1CCC[C@H]1C(=O)N1CCC[C@H]1C(=O)N1CCC[C@H]1C(=O)N[C@@H](CO)C(N)=O)C(=O)N[C@@H](Cc1c[nH]c2ccccc12)C(=O)N[C@H](C(N)=O)[C@@H](C)O (X5-SPPPS-NH2) | 4.05 µM
10.3 min | 21.9 µM | > 50 µM | – | – | CC(C)C[C@H](NC(=O)[C@H]1O[C@@H]1C(=O)N[C@@H](CO)C(=O)N1CCC[C@H]1C(=O)N1CCC[C@H]1C(=O)N1CCC[C@H]1C(=O)N[C@@H](CO)C(N)=O)C(=O)N[C@@H](CO)C(=O)N[C@H](C(N)=O)[C@@H](C)O (X6-SPPPS-NH2) | 14.3 µM
10.2 min | 30.8 µM | – | – | – | CC(C)C[C@H](NC(=O)[C@@H]1O[C@H]1C(=O)N[C@@H](CO)C(=O)N1CCC[C@H]1C(=O)N1CCC[C@H]1C(=O)N1CCC[C@H]1C(=O)N[C@@H](CO)C(N)=O)C(=O)N[C@@H](CO)C(=O)N[C@H](C(N)=O)[C@@H](C)O (X10-SPPPS-NH2) | –
